Assay results taken from ChEMBL document CHEMBL3808283, “Biological Characterization and in Vivo Assessment of the Activity of a New Synthetic Macrocyclic Antifungal Compound” (J Med Chem, 2016).
Converted amounts (≈) assume the structure as drawn. The source made the active and inactive calls. No cut-off for these calls is given here.

What was measured:
Candida albicans [1] = experiment: Upregulation of RTA2 gene expression in Candida albicans SC5314 at 3 uM after 45 mins by microarray method relative to control; assay type: functional
Outline: (§1)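 Log-phase C. albicans SC5314 in liquid YEPD exposed to 3 µM final for 15 or 45 min; untreated controls taken at the same time points. Three biological replicates. RNA extracted by glass-bead/phenol-chloroform method and integrity checked. One-color Cy3-labeled cRNA (600 ng) hybridized 17 h at 65 °C to 8 × 15K arrays. Expression expressed as fold change versus control.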

Candida albicans [2] = experiment: Upregulation of orf19.1887 gene expression in Candida albicans SC5314 at 3 uM after 15 mins by microarray method relative to control; assay type: functional
Outline: (§2)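 Log-phase cultures in liquid YEPD were exposed to 3 µM compound (final) for 15 or 45 min, with untreated controls sampled at the same times, in three biological replicates. Total RNA was extracted by glass-bead/phenol-chloroform disruption and integrity-checked. One-color Cy3-labelled cRNA (600 ng) was hybridized for 17 h at 65 °C to 8 × 15K arrays, and fold change was taken versus control.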

[3] = Antifungal activity against Geotrichum silvicola measured at 48 hrs by broth dilution assay; assay type: functional
Outline: (§3)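 EUCAST broth microdilution, including the update for non-fermenting yeasts (Cryptococcus, Geotrichum), on clinical and reference yeast isolates. Incubated at 37 °C and read at 24, 48 and 72 h. MIC taken as the lowest concentration with no visible growth. For Cryptococcus and Geotrichum, MICs were read only once growth was visible in the control row.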

Candida albicans [4] = experiment: Upregulation of IFU5 gene expression in Candida albicans SC5314 at 3 uM after 15 mins by microarray method relative to control; assay type: functional; outline: as §1
Candida albicans [5] = experiment: Upregulation of orf19.4907 gene expression in Candida albicans SC5314 at 3 uM after 45 mins by microarray method relative to control; assay type: functional; outline: as §2
Magnusiomyces capitatus [6] = experiment: Antifungal activity against Geotrichum capitatum measured at 24 hrs by broth dilution assay; assay type: functional; outline: as §3
Candida albicans [7] = experiment: Upregulation of IFU5 gene expression in Candida albicans SC5314 at 3 uM after 45 mins by microarray method relative to control; assay type: functional; outline: as §1
Pichia kudriavzevii [8] = experiment: Ratio of MIC at 24 hrs to MIC at 48 hrs for Candida krusei 193T; assay type: functional
Outline: (§4)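 MICs by EUCAST broth microdilution, with the update for non-fermenting yeasts, incubated at 37 °C. Read at 24, 48 and 72 h as the lowest concentration preventing visible growth.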

Pichia kudriavzevii [9] = experiment: Antifungal activity against Candida krusei ATCC 14243 measured at 72 hrs by broth dilution assay; assay type: functional; details: ATCC 14243, 72 h; outline: as §3
Pichia kudriavzevii [10] = experiment: Antifungal activity against Candida krusei 193T measured at 24 hrs by broth dilution assay; assay type: functional; outline: as §3
Candida albicans [11] = experiment: Upregulation of PDR16 gene expression in Candida albicans SC5314 at 3 uM after 45 mins by microarray method relative to control; assay type: functional; outline: as §1
Candida parapsilosis [12] = experiment: Antifungal activity against Candida parapsilosis 81E measured at 48 hrs by broth dilution assay; assay type: functional; details: Lodderomyces parapsilosis; outline: as §3
Candida parapsilosis [13] = experiment: Antifungal activity against Candida parapsilosis 81E measured at 24 hrs by broth dilution assay; assay type: functional; details: Lodderomyces parapsilosis; outline: as §3
[14] = Chemical stability in RPMI-1640 buffer at 2 mM up to 72 hrs at 30 degC by LC-UV-MS analysis; details: 2000 µM
Candida albicans [15] = experiment: Antifungal activity against Candida albicans ATCC 60193 measured at 48 hrs by broth dilution assay; assay type: functional; details: ATCC 60193, 48 h; outline: as §3
Pichia kudriavzevii [16] = experiment: Ratio of MIC at 24 hrs to MIC at 48 hrs for Candida krusei ATCC 14243; assay type: functional; outline: as §4
Candida parapsilosis [17] = experiment: Antifungal activity against Candida parapsilosis 81E measured at 72 hrs by broth dilution assay; assay type: functional; details: Lodderomyces parapsilosis; outline: as §3
Candida albicans [18] = experiment: Antifungal activity against Candida albicans 4T measured at 48 hrs by broth dilution assay; assay type: functional; outline: as §3
Candida parapsilosis [19] = experiment: Antifungal activity against Candida parapsilosis 64E measured at 72 hrs by broth dilution assay; assay type: functional; details: Lodderomyces parapsilosis; outline: as §3
Candida albicans [20] = experiment: Upregulation of ARE2 gene expression in Candida albicans SC5314 at 3 uM after 15 mins by microarray method relative to control; assay type: functional; outline: as §1
Candida albicans [21] = experiment: Antifungal activity against Candida albicans 15T up to 96 hrs by broth dilution assay; assay type: functional, organism-based
Candida albicans [22] = experiment: Upregulation of TAC1 gene expression in Candida albicans SC5314 at 3 uM after 15 mins by microarray method relative to control; assay type: functional; outline: as §1
Candida albicans [23] = experiment: Upregulation of orf19.3378 gene expression in Candida albicans SC5314 at 3 uM after 15 mins by microarray method relative to control; assay type: functional; outline: as §2
Nakaseomyces glabratus [24] = experiment: Antifungal activity against Candida glabrata 70 measured at 72 hrs by broth dilution assay; assay type: functional; details: Nakaseomyces glabratus, 70, 72 h; outline: as §3
Pichia kudriavzevii [25] = experiment: Antifungal activity against Candida krusei 193T measured at 72 hrs by broth dilution assay; assay type: functional; outline: as §3
Magnusiomyces capitatus [26] = experiment: Antifungal activity against Geotrichum capitatum measured at 48 hrs by broth dilution assay; assay type: functional; outline: as §3
Candida albicans [27] = experiment: Upregulation of TAC1 gene expression in Candida albicans SC5314 at 3 uM after 45 mins by microarray method relative to control; assay type: functional; outline: as §1
Candida albicans [28] = experiment: Antifungal activity against Candida albicans 15T measured at 24 hrs by broth dilution assay; assay type: functional; outline: as §3
Candida albicans [29] = experiment: Upregulation of PDR16 gene expression in Candida albicans SC5314 at 3 uM after 15 mins by microarray method relative to control; assay type: functional; outline: as §1
Candida albicans [30] = experiment: Upregulation of orf19.4531 gene expression in Candida albicans SC5314 at 3 uM after 45 mins by microarray method relative to control; assay type: functional; outline: as §2
Nakaseomyces glabratus [31] = experiment: Antifungal activity against Candida glabrata 70 measured at 48 hrs by broth dilution assay; assay type: functional; details: Nakaseomyces glabratus, 70, 48 h; outline: as §3
Candida albicans [32] = experiment: Fungicidal activity against Candida albicans ATCC 60193 at 5 uM up to 24 hrs by time kill assay relative to control; assay type: functional
Outline: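 EUCAST broth microdilution at 37 °C. From wells at MIC, 2×, 4× and 8× MIC, 10 µL aliquots were taken, serially 10-fold diluted in saline and plated on Sabouraud dextrose agar. Plates were incubated at 37 °C for 24/48 h, and 48 h for Cryptococcus and Geotrichum. Done in duplicate, detection limit 10 CFU/mL. A drop of at least 3 Log10 CFU/mL from the initial inoculum in 24 h counts as fungicidal; a smaller drop counts as fungistatic.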

Candida albicans [33] = experiment: Antifungal activity against Candida albicans 15T measured at 48 hrs by broth dilution assay; assay type: functional; outline: as §3
[34] = Antifungal activity against Geotrichum silvicola measured at 24 hrs by broth dilution assay; assay type: functional; outline: as §3
Candida albicans [35] = experiment: Upregulation of FCR1 gene expression in Candida albicans SC5314 at 3 uM after 15 mins by microarray method relative to control; assay type: functional; outline: as §1
Candida albicans [36] = experiment: Upregulation of orf19.3089 gene expression in Candida albicans SC5314 at 3 uM after 45 mins by microarray method relative to control; assay type: functional; outline: as §2
Candida albicans [37] = experiment: Antifungal activity against Candida albicans isolate DSY448 harboring CDR1 deletion mutant at 10 uM by serial dilution assay; assay type: functional, organism-based
Outline: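 Spot dilution assay: C. albicans cells 10-fold serially diluted from 2 × 10^7 cells/mL, with 5 µL of each dilution spotted onto YEPD agar plates containing the drug.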

Candida parapsilosis [38] = experiment: Antifungal activity against Candida parapsilosis 64E measured at 48 hrs by broth dilution assay; assay type: functional; details: Lodderomyces parapsilosis; outline: as §3

For `C/C=C/CNC(=N)NCCCCCCCCN1CCCCCCCCNC(=N)NC1=O`, the “fold change (FC)” value (Candida albicans [1]) was 2.93, the “fold change (FC)” value (Candida albicans [2]) was 2.19 and the MIC [3] was 10 µM (≈ 4.36 µg/mL). For the same molecule, the “fold change (FC)” value (Candida albicans [4]) was 1.63, the “fold change (FC)” value (Candida albicans [5]) was 5.3 and the Activity (Magnusiomyces capitatus [6]) was “Active”. The “fold change (FC)” value (Candida albicans [7]) was 2.58, the Ratio (Pichia kudriavzevii [8]) was 8 and the MIC (Pichia kudriavzevii [9]) was 80 µM (≈ 34.9 µg/mL). For the same molecule, the MIC (Pichia kudriavzevii [10]) was 10 µM (≈ 4.36 µg/mL), the “fold change (FC)” value (Candida albicans [11]) was 6.89 and the MIC (Candida parapsilosis [12]) was 40 µM (≈ 17.4 µg/mL). The MIC (Candida parapsilosis [13]) was 20 µM (≈ 8.71 µg/mL), the Stability [14] was “Stable” and the MIC (Candida albicans [15]) was 5 µM (≈ 2.18 µg/mL). For the same molecule, the Ratio (Pichia kudriavzevii [16]) was 8, the MIC (Candida parapsilosis [17]) was 40 µM (≈ 17.4 µg/mL) and the MIC (Candida albicans [18]) was 5 µM (≈ 2.18 µg/mL). For the same molecule, the MIC (Candida parapsilosis [19]) was 40 µM (≈ 17.4 µg/mL), the “fold change (FC)” value (Candida albicans [20]) was 2.11 and the Activity (Candida albicans [21]) was “Active”. The “fold change (FC)” value (Candida albicans [22]) was 2.79, the “fold change (FC)” value (Candida albicans [23]) was 5.32 and the MIC (Nakaseomyces glabratus [24]) was > 80 µM. The MIC (Pichia kudriavzevii [25]) was 80 µM (≈ 34.9 µg/mL), the MIC (Magnusiomyces capitatus [26]) was 10 µM (≈ 4.36 µg/mL) and the “fold change (FC)” value (Candida albicans [27]) was 3.38. For the same molecule, the MIC (Candida albicans [28]) was 5 µM (≈ 2.18 µg/mL), the “fold change (FC)” value (Candida albicans [29]) was 4.43 and the “fold change (FC)” value (Candida albicans [30]) was 21.54. For the same molecule, the MIC (Nakaseomyces glabratus [31]) was > 80 µM, the Activity (Candida albicans [32]) was 99.9% and the MIC (Candida albicans [33]) was 5 µM (≈ 2.18 µg/mL). The Activity [34] was “Active”, the “fold change (FC)” value (Candida albicans [35]) was 2.86 and the “fold change (FC)” value (Candida albicans [36]) was 2.63. The Activity (Candida albicans [37]) was “inactive” and the MIC (Candida parapsilosis [38]) was 40 µM (≈ 17.4 µg/mL).
